Results: ChEMBL document CHEMBL1153806, “Preclinical efficacy of a carboxylesterase 2-activated prodrug of doxazolidine” (J Med Chem, 2009)

What was measured:
Mus musculus [1] = assay: Toxicity in NOD/SCID mouse xenografted with human HepG2 cells expressing CES2 gene assessed as body weight change at 3 mg/kg, iv administered on day 7, 14 and 21 after tumor implantation; format: organism-based; set-up: dose 3 mg/kg, route intravenous; conditions: in vivo
Summary of the method: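 Same NOD/SCID N-Hep G2 flank xenograft model: i.v. tail-vein dosing on days 7, 14 and 21 in 5% DMSO/95% D5W, doses in Dox-equivalent mg/kg, 10 mice/group, vehicle controls. Body weight recorded weekly and followed over the first 5 weeks.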

Mus musculus [2] = assay: Toxicity in NOD/SCID mouse xenografted with human HepG2 cells expressing CES2 gene assessed as survival at 5 mg/kg, iv administered on day 7, 14 and 21 after tumor implantation; format: organism-based; set-up: dose 5 mg/kg, route intravenous; conditions: in vivo
Summary of the method: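 Female NOD/SCID mice, 4–6 weeks old, 10 per group. About 1.5 × 10⁷ N-Hep G2 cells were injected s.c. into the left flank. Tail-vein i.v. dosing (mg/kg Dox-equivalent weight) was given on days 7, 14 and 21. Vehicle was 5% DMSO/95% D5W, and controls received vehicle only. Body weight was measured weekly over the first 5 weeks. Survival was followed to study end.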

Structure (SMILES): CCCCCOC(=O)Nc1ccc(COC(=O)N2CO[C@@H]3[C@H](C)O[C@@H](O[C@H]4C[C@](O)(C(=O)CO)Cc5c(O)c6c(c(O)c54)C(=O)c4c(OC)cccc4C6=O)C[C@@H]32)cc1
- Activity (Mus musculus [1]): Non-toxic
- Activity (Mus musculus [2]): Non-toxic
